ChEMBL document CHEMBL3797089, “Morusin Induces TRAIL Sensitization by Regulating EGFR and DR5 in Human Glioblastoma Cells” (J Nat Prod, 2016)
Active and inactive are the calls of the source. The rule behind the calls is not given here.

Tests used:
[1] = Cytotoxicity against human U373MG cells assessed as reduction in cell viability after 24 hrs by MTT assay; assay type: functional, cell-based, U-373MG ATCC; details: U373 MG
Method in brief: (§1)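 Seeded 3–5 × 10^3 cells/well, treated the next day with a range of morusin (DMSO stock) for 24 h, 37 °C, 5% CO2. Then fresh medium with 1 mg/mL MTT for 2 h at 37 °C, lysis buffer overnight at 37 °C, OD 570 nm. Mean ± SD from at least three independent experiments in triplicate.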

[2] = Cytotoxicity against human U251MG cells assessed as reduction in cell viability after 24 hrs by MTT assay; assay type: functional, cell-based; details: U-251, 24 h; method in brief: as §1
T98G [3] = assay: Cytotoxicity against human T98G cells assessed as reduction in cell viability measured up to 20 uM after 24 hrs by MTT assay in presence of TRAIL; assay type: functional
Method in brief: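 MTT viability. 3–5 × 10^3 cells/well, treated the next day with TRAIL 100 ng/mL plus increasing morusin concentrations for 24 h. 1 mg/mL MTT for 2 h at 37 °C, lysis overnight, OD 570 nm. Living-cell fractions were used for combination index analysis. Mean ± SD, at least three independent experiments.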

T98G [4] = assay: Induction of apoptosis in human T98G cells assessed as increase in cleaved PARP levels at 2.5 uM after 24 hrs by Western blot analysis in presence of TRAIL; assay type: functional, cell-based
Method in brief: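 U87MG and T98G given TRAIL 25 ng/mL plus morusin 2.5 μM together for 24 h; single-agent arms used TRAIL 50 ng/mL or morusin 5 μM. Lysates immunoblotted for cleaved caspase 3, 8, 9 and cleaved PARP, with β-actin as internal control.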

U-87 MG [5] = assay: Induction of apoptosis in human U87MG cells assessed as apoptic cells at 20 uM after 24 hrs by V-FITC/propidium iodide staining based flow cytometric analysis in presence of TRAIL; assay type: functional, cell-based; details: U-87MG ATCC
Method in brief: (§2)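 (2–3) × 10^5 cells/well given TRAIL 50 ng/mL with morusin 20 μM for 24 h. Annexin V-FITC/PI double staining, flow cytometry; annexin V-positive cells counted as apoptotic. Mean ± SD, t-test against mock.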

T98G [6] = assay: Induction of apoptosis in human T98G cells assessed as apoptic cells at 20 uM after 24 hrs by V-FITC/propidium iodide staining based flow cytometric analysis in presence of TRAIL; assay type: functional, cell-based; method in brief: as §2
U373 MG [7] = assay: Induction of DR5 expression in human U373MG cells after 24 hrs by Western blot analysis; assay type: functional, cell-based; details: U-373MG ATCC
Method in brief: (§3)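 Cells exposed to a range of morusin concentrations for 24 h. Cell extracts immunoblotted for DR4, DR5, DcR1 and DcR2, with β-actin as internal control and HRP-conjugated secondary antibodies (1:5000).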

T98G [8] = assay: Cytotoxicity against human T98G cells assessed as reduction in cell viability after 24 hrs by MTT assay; assay type: functional, cell-based; method in brief: as §1
[9] = Cytotoxicity against human U87MG cells assessed as cell death after 24 hrs by MTT assay in presence of TRAIL; assay type: functional, U-87MG ATCC
Method in brief: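 U87MG cells (MEM, 10% FBS) were seeded at (3−5) × 10^3 cells/well and treated 1 day later with TRAIL at 100 ng/mL plus graded test compound for 24 h. Fresh medium with 1 mg/mL MTT was added for 2 h at 37 °C, then lysis buffer overnight at 37 °C, and OD was read at 570 nm. Data are mean ± SD from ≥3 independent experiments in triplicate.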

[10] = Reduction of XIAP expression in human U373MG cells after 24 hrs by Western blot analysis; assay type: functional, cell-based; details: U-373MG ATCC
Method in brief: (§4)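 U87MG (MEM) and U373MG (RPMI) cells were given graded morusin concentrations for 24 h. Whole-cell extracts were immunoblotted for anti-apoptotic proteins, with β-actin as loading control.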

[11] = Reduction of survivin expression in human U373MG cells after 24 hrs by Western blot analysis; assay type: functional, cell-based; details: U-373MG ATCC; method in brief: as §4
[12] = Reduction of XIAP mRNA expression in human U87MG cells after 24 hrs by RT-qPCR analysis; assay type: functional, cell-based; details: U-87MG ATCC
Method in brief: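 U87MG cells were treated with graded morusin for 24 h. Total RNA was extracted with TRI Reagent, and 1 μg was reverse transcribed. XIAP and survivin mRNA were quantified by RT-qPCR, normalized to GAPDH. Results are mean ± SD from at least three independent experiments; unpaired t-test.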

[13] = Reduction of PDGFR expression in human U87MG cells at 25 uM after 24 hrs by Western blot analysis; assay type: functional, cell-based; details: U-87MG ATCC
Method in brief: (§5)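 LN18, U87MG, T98G, U251MG and U373MG glioblastoma cells were exposed to morusin for 24 h. Cells were maintained in DMEM, MEM or RPMI with 10% FBS at 37 °C and 5% CO2. Whole-cell lysates were Western blotted for receptor proteins, with β-actin as internal control.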

T98G [14] = assay: Reduction of EGFR expression in human T98G cells at 25 uM after 24 hrs by Western blot analysis; assay type: functional, cell-based; method in brief: as §5
[15] = Reduction of EGFR expression in human U87MG cells at 25 uM after 24 hrs by Western blot analysis; assay type: functional, cell-based; details: U-87MG ATCC; method in brief: as §5
[16] = biological target: Signal transducer and activator of transcription 3 (Homo sapiens) (UniProt P40763); assay: Inhibition of STAT3 phosphorylation in human U87MG cells measured up to 25 uM after 24 hrs by Western blot analysis; assay type: cell-based; details: U-87MG ATCC
Method in brief: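 Cells grown in MEM (U87MG) or RPMI (U373MG) with 10% FBS, 5% CO2, 37 °C. Treated for 24 h with the indicated concentrations of morusin (DMSO stock). Whole-cell lysates immunoblotted for phosphorylated and total proteins, with β-actin as internal control.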

[17] = biological target: Epidermal growth factor receptor (Homo sapiens) (UniProt P00533); assay: Inhibition of EGFR phosphorylation in human U373MG cells measured up to 25 uM after 24 hrs by Western blot analysis; assay type: cell-based; details: U-373MG ATCC
Method in brief: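 U87MG and U373MG exposed to a range of morusin concentrations for 24 h. Whole-cell lysates immunoblotted for phosphorylated EGFR, with β-actin as internal control.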

U373 MG [18] = assay: Effect on DcR2 expression in human U373MG cells upto 25 uM after 24 hrs by Western blot analysis; assay type: functional, cell-based; details: U-373MG ATCC; method in brief: as §3
LN-18 = assay: Effect on DcR1 expression in human LN18 cells upto 25 uM after 24 hrs by Western blot analysis; assay type: functional, cell-based; method in brief: as §3
U-251 = assay: Effect on DcR1 expression in human U251MG cells upto 25 uM after 24 hrs by Western blot analysis; assay type: functional, cell-based; method in brief: as §3
U373 MG [19] = assay: Effect on DcR1 expression in human U373MG cells upto 25 uM after 24 hrs by Western blot analysis; assay type: functional, cell-based; details: U-373MG ATCC; method in brief: as §3
U-87 MG [20] = assay: Induction of DR5 expression in human U87MG cells at 25 uM by Western blot analysis; assay type: functional, cell-based; details: U-87MG ATCC, TDE = time-dependent effect
Method in brief: (§6)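 Time course: U87MG and U373MG cells held at 25 μM morusin for the times indicated. Extracts immunoblotted (cIAP1 or DR5), with β-actin as loading control.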

U373 MG [21] = assay: Induction of DR5 expression in human U373MG cells at 25 uM by Western blot analysis; assay type: functional, cell-based; details: U-373MG ATCC, TDE = time-dependent effect; method in brief: as §6
U373 MG [22] = assay: Effect on DR4 expression in human U373MG cells upto 25 uM after 24 hrs by Western blot analysis; assay type: functional, cell-based; details: U-373MG ATCC; method in brief: as §3
U-87 MG [23] = assay: Effect on cIAP1 expression in human U87MG cells at 25uM after 3 to 18 hrs by Western blot analysis; assay type: functional, cell-based; details: U-87MG ATCC; method in brief: as §6
[24] = Stability in human U87MG cells assessed as compound remaining at 10 uM after 24 hrs; assay type: ADME, cell-based, U-87MG ATCC; details: read-out: Stability

Signal transducer and activator of transcription 3 (Homo sapiens), sequence (P40763 whole entry): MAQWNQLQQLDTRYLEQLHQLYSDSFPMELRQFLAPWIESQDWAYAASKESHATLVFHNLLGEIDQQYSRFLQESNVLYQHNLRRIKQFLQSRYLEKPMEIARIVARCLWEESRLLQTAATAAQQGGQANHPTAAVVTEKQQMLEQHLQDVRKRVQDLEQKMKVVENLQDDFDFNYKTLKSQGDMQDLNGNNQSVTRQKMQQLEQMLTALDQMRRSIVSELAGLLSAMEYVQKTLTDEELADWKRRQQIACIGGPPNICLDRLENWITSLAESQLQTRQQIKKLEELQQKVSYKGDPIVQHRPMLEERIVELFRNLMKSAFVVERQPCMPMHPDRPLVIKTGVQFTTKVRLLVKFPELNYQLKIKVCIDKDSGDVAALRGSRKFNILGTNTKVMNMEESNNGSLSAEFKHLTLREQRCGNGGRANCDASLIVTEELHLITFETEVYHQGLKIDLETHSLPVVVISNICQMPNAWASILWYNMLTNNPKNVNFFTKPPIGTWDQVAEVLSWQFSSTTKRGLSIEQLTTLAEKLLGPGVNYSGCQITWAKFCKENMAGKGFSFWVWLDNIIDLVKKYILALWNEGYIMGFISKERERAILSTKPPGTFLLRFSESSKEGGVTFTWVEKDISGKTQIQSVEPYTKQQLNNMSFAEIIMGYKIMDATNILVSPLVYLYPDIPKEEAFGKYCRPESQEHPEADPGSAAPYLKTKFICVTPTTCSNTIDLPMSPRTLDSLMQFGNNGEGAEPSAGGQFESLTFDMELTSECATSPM
Epidermal growth factor receptor (Homo sapiens), sequence (P00533 whole entry): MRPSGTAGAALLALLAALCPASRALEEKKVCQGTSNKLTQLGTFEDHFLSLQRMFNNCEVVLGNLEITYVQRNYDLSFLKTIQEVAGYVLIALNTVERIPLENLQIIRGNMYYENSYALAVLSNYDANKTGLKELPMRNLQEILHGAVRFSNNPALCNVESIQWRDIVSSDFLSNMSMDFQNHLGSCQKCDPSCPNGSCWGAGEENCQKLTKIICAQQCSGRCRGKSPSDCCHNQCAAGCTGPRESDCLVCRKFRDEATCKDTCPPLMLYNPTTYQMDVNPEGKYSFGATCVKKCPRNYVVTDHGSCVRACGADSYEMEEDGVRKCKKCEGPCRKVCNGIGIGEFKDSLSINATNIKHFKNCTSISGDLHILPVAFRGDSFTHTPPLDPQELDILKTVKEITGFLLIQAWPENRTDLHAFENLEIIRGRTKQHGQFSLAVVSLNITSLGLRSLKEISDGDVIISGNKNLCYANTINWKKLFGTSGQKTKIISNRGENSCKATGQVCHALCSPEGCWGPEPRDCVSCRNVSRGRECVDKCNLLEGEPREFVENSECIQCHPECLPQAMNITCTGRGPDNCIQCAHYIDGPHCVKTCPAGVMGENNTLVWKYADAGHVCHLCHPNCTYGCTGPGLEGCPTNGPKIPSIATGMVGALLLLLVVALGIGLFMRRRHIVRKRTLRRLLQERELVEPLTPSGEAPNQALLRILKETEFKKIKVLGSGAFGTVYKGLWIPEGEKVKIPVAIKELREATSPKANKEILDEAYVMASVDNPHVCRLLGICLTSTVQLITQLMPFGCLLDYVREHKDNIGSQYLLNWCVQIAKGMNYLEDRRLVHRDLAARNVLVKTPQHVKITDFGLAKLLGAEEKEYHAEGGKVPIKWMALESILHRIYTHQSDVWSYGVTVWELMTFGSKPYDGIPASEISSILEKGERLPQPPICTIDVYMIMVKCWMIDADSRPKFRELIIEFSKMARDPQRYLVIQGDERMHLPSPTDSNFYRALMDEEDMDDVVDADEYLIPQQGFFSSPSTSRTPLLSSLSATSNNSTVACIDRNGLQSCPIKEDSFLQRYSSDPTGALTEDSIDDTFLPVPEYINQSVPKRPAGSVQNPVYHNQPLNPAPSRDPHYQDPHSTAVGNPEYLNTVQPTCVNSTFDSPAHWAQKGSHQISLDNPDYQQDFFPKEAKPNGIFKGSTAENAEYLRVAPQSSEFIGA

CC(C)=CCc1c(-c2ccc(O)cc2O)oc2c3c(cc(O)c2c1=O)OC(C)(C)C=C3 [MORUSIN]
IC50 [1]: 24 µM | IC50 [2]: 24 µM | CI (T98G [3]): <0.8 | Activity (T98G [4]): Active | Activity (U-87 MG [5]): Active | Activity (T98G [6]): Active | Activity (U373 MG [7]): Dose-dependent effect | IC50 (T98G [8]): 24 µM | Activity [9]: 29% | inhibition [10]: Dose-dependent effect | inhibition [11]: Dose-dependent effect | Activity [12]: Dose-dependent effect | Activity [13]: Active | Activity (T98G [14]): Active | Activity [15]: Active | inhibition [16]: Active | inhibition [17]: Active | Activity (U373 MG [18]): inactive | Activity (LN-18): inactive | Activity (U-251): inactive | Activity (U373 MG [19]): inactive | Activity (U-87 MG [20]): tde | Activity (U373 MG [21]): tde | Activity (U373 MG [22]): inactive | Activity (U-87 MG [23]): inactive | remaining at 24 h, 10 µM [24]: > 94%
